High-throughput results: PubChem, several laboratories
Most compounds without a hit are left out; they make up all but 12% or so of the library.
Dynein transport: inhibitors of GR-EGFP nuclear translocation, primary screen, dynein cargo transport inhibitor project, imaging, high-content, 3617.4 mouse cells | test concentration mostly 20 µM; stimulated with dexamethasone, 1 µM; active compounds read low | z-score, hits read low | 220,000 compounds, 0.47% hits | AID 1381, 2008;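 active = plate z-score of nuclear minus cytoplasmic receptor signal below a set negative limit, without overly bright fluorescence or cell loss, cut at about -3.5 in these data, passing the limit was not always enough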;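 note: z-score of nuclear minus cytoplasmic ring GR-EGFP intensity difference per well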
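Also added: dexamethasone, 1.0 µM final. Medium: tet-free, stripped-serum medium. Detection: fixed, Hoechst-stained cells imaged at 10x for EGFP. Read-out: nuclear-to-cytoplasmic GR-EGFP distribution per well. Times: induction 48 h, compound 1 h, agonist 30 min.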
MT stabilize HCS: microtubule stabilizers in HeLa cells, primary screen, imaging, high-content imaging; HeLa tubulin immunostaining HCS, 24 h; share of cells brighter than vehicle mean+2SD; % tubulin-high responders, % at 10 µM; 200,000 compounds, 0.83% hits;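 active = plate Z-score above 3 for both tubulin-high and condensed-nucleus cell shares, with cell loss under 80%, at 10 µM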;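 note: anti alpha tubulin signal scored within the nucleus-defined area of each cell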
L major viab: Leishmania major promastigote growth inhibition, primary screen; Leishmania major promastigotes, resazurin fluorescence viability; AID 1063, 2008; 200,000 compounds, 9% hits; inhibition, % at 10 µM; in the data active = inhibition above about 50%;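 note: promastigotes grown with compound for 44 hours at 28 °C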
bCat nuc transl: modulators of beta-catenin nuclear translocation, primary screen, imaging, HeLa cells, immunofluorescence, high-content; nuclear translocation activity, % at 5 µM; 190,000 compounds, 0.3% hits;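 active = nuclear translocation activity above 50% at 5 µM, with a well cell count of 50 or more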;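 note: per-cell ratio of nuclear to cytoplasmic median beta-catenin stain intensity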
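Read-out: Nuclear/cytoplasmic beta-catenin signal ratio, % activation | Assay system: Human HeLa cell line | Times: 24 h compound exposure at 37°C, 5% CO2 | Signal: Fluorescence imaging of beta-catenin antibody stain plus DAPI | Dosing: 5 µM primary, 0.02–20 µM confirmation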
Autophagy mod: autophagy modulators in MEF cells, primary screen, imaging, high-content, MEF GFP-LC3; MEF GFP-LC3 puncta imaging; test concentration mostly 10 µM; calls only at 10 µM (by protocol); 190,000 compounds, 0.98% hits;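 active = percentage of spot-positive cells more than 3 SD above its plate mean, without a fluorescence outlier flag or 80% toxicity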
CHOP inh: inhibitors of CHOP promoter induction, primary screen, cell-based, unfolded protein response, luciferase reporter. CHO-K1 CHOP-promoter luciferase, tunicamycin-induced, 15-18 h. inhibition, % at 10 µM. 220,000 compounds, 3.8% hits;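 active = compounds that reduced the stress-induced luciferase reporter signal by more than about 70% of percent inhibition, limit read from the data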
Each line names hits and unclear results; the compound was inactive in the other large screens.

O=C(/C=C/c1ccccc1)c1cc(Br)ccc(=O)c1O	L major viab 77 (no result: bCat nuc transl)
Cn1nccc1C(=O)Oc1cccc(/C=N/NC(=O)c2ccccc2O)c1	none
CCOC(=O)c1cnc(SC)nc1Oc1cccc(NS(=O)(=O)c2ccc(C)cc2)c1	Autophagy mod active
Cc1onc(-c2c(F)cccc2Cl)c1C(=O)N1CCc2ccccc2C1	L major viab 100
CC(C)OC(=O)n1c(=S)oc2ccccc21	none
CCC(CC)C(=O)c1c[nH]c(C(=O)N2CCN(c3ccc(OC)cc3)CC2)c1	none
O=C(Nc1ccn(Cc2ccc(Cl)cc2)n1)c1ccc2c(c1)OCO2	none
CCOc1ccc(/C=C/C(=O)c2ccc(-c3ccccc3)cc2)cc1	none
CC1CCN(CCCCOc2ccc([N+](=O)[O-])cc2)CC1	L major viab 91
COC(=O)CCC(=O)NC(=S)Nc1sc(C)c(C)c1C(N)=O	MT stabilize HCS 21
Nc1nnc(-c2ccc(Cl)c([N+](=O)[O-])c2)s1	none
CCOC(=O)C1(Cc2ccccc2C(F)(F)F)CCN(C2CCN(C(C)=O)CC2)CC1	L major viab 77
C=CCc1ccccc1OCC(O)CN(C(C)C)C(C)C (stereo unspecified)	L major viab 100
Cc1c(C(=O)O)c(C(=O)O)c2n1CCS2	none (no result: MT stabilize HCS, L major viab, Autophagy mod)
COC(=O)Nc1ccc(S(=O)(=O)N2CCCc3ccccc32)cc1	MT stabilize HCS 19, Autophagy mod active (no result: CHOP inh)
COC(=O)N/N=C/c1cn(Cc2ccccc2Cl)c2ccccc12	L major viab 75
Cc1ccc(S(=O)(=O)CC(CN2CCCCC2)N2CCCCC2)cc1 (stereo unspecified)	L major viab 97
Cn1c(O)c(N=Nc2ccc(F)cc2)c2ccccc21	none
CC1=C(C(=O)Nc2ccccn2)C(c2cccnc2)n2nnnc2N1 (stereo unspecified)	none
Cc1[nH]c2ccccc2c1SCc1ccccc1	CHOP inh 82.9
CCOC(=O)CSc1nnc(-c2ccc(Cl)cc2Cl)o1	none
CCC(C)C(NC(=O)C1CCC(C)CC1)C(=O)Nc1cc(OC)ccc1OC (stereo unspecified)	CHOP inh 82 (no result: bCat nuc transl)
CC(=O)c1cc2c(cc1NC(=O)CCCC(=O)O)OCO2	none
CC(=O)N1CC2(NC(=O)c3ccccc3N2)c2ccccc21 (stereo unspecified)	none
COc1ccc(/C(N)=N/OC(=O)c2cccc([N+](=O)[O-])c2)cc1	none (no result: bCat nuc transl)
Cc1cc(C2=NNC(=NC3CC3)SC2)c(C)n1Cc1ccco1	CHOP inh 95
CC(=C1C(=O)c2ccccc2C1=O)N1CCN(C/C=C/c2ccccc2)CC1	L major viab 83
Cc1ccc2c(c1)[nH]c1c(=O)n(Cc3ccccn3)cnc12	none
CCCC(=O)Nc1ccc(C(=O)Nc2cc(C(F)(F)F)ccc2Cl)cc1	CHOP inh 73
O=C(/C=C\c1ccccc1)Nc1ccc(NC(=O)c2ccco2)cc1	CHOP inh 95
Nc1ccccc1N=c1ssnc1Cl	none
COc1ccc(-c2nnc(SCC(=O)Nc3cccc(Cl)c3)o2)cc1	CHOP inh 89
COC(=O)c1cc(OC)c(OC)cc1NC(=S)N1CCN(c2ccccc2)CC1	none
c1ccc(N2CCN(c3nc(NCc4ccco4)c4ccccc4n3)CC2)cc1	L major viab 97.9
O=c1c2ccccc2nc(SCCN2CCOCC2)n1CCc1ccccc1	none
OCCN1CCN(CC(O)COCC2COc3ccccc3O2)CC1 (stereo unspecified)	none
COc1ccc(C2=NOC(C(=O)O)C2)cc1 (stereo unspecified)	none
Cc1ccc(N=Nc2c(C)[nH][nH]c2=O)c(C)c1	none (no result: bCat nuc transl)
O=C(COC(=O)CCC1CCCC1)Nc1ccc(Cl)cn1	CHOP inh 73
CCn1c(SCC(=O)c2cc(C)n(-c3ccc(C(=O)OC)cc3)c2C)nnc1-c1cccnc1	L major viab 71 (no result: CHOP inh)
